Assay results from paper PMC12125705 (Journal of medicinal chemistry, 2017).

Columns and labels:
Assay in all cases: MIC by microbroth dilution
Details in all cases: 24 h, 37 °C
C. freundii 4747CFAA = assay type: cell-based, Citrobacter freundii
Procedure, shortened: (§1)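 CLSI microbroth dilution in Mueller-Hinton broth. Strains were grown at 37 °C with shaking to log phase, pelleted, and resuspended in 0.85% saline to OD625 0.1. Final inoculum 5 × 10^5 CFU/mL in 96-well plates, tested in triplicate, incubated 24 h at 37 °C. Growth was read as OD at 625 nm.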

S. flexneri 2457NR517 = assay type: cell-based, Shigella flexneri
K. pneumoniae NR15410 = assay type: cell-based, Klebsiella pneumoniae
Procedure, shortened: as §1

MRSA A960649 = assay type: cell-based, Staphylococcus aureus
Procedure, shortened: as §1

E. cloacae 13047 = assay type: cell-based, Enterobacter cloacae
Procedure, shortened: as §1

MRSA 33591 = assay type: cell-based, Staphylococcus aureus
Procedure, shortened: as §1

S. aureus 29213 = assay type: cell-based, Staphylococcus aureus
E. coli 25922 = assay type: cell-based, Escherichia coli
E. faecium BM4105RF = assay type: cell-based, Enterococcus faecium
S. aureus 33591 = assay type: cell-based, Staphylococcus aureus
E. faecalis 29212 = assay type: cell-based, Enterococcus faecalis
E. coli K12 = assay type: cell-based, Escherichia coli
P. aeruginosa 27853 = assay type: cell-based, Pseudomonas aeruginosa
S. epidermidis 12384 = assay type: cell-based, Staphylococcus epidermidis
Procedure, shortened: as §1

A. baumanni 19606 = assay type: cell-based, Acinetobacter baumanni
Procedure, shortened: as §1

6-(4-Methylpiperazin-1-yl)-2-(4-(2-(4-(oct-7-ynyl)-1H-1,2,3-triazol-1-yl)ethoxy)phenyl)-1H-benzo[d]imidazole [Compound 22]
>32 µg/mL: MIC C. freundii 4747CFAA (C. freundii 4747CFAA) | MIC S. flexneri 2457NR517 (S. flexneri 2457NR517) | MIC K. pneumoniae NR15410 (K. pneumoniae NR15410) | MIC MRSA A960649 (MRSA A960649) | MIC E. cloacae 13047 (E. cloacae 13047) | MIC MRSA 33591 (MRSA 33591) | MIC E. faecium BM4105RF (E. faecium BM4105RF) | MIC S. epidermidis 12384 (S. epidermidis 12384) | MIC A. baumanni 19606 (A. baumanni 19606)
16 µg/mL: MIC E. coli 25922 (E. coli 25922) | MIC E. coli K12 (E. coli K12) | MIC P. aeruginosa 27853 (P. aeruginosa 27853)
16 to 32 µg/mL: MIC S. aureus 29213 (S. aureus 29213) | MIC S. aureus 33591 (S. aureus 33591) | MIC E. faecalis 29212 (E. faecalis 29212)
